Measurements of several laboratories.

O=C(NO)c1ccc(Cn2cnc3c(Nc4ccc(Cl)cc4)ncnc32)cc1  IC50 (HEL; cell growth or viability; MTT; 72 h): 0.77 µM
COc1ncccc1Cn1nc(-c2ccc(CO)o2)c2ccccc21  IC50 (CC-LP-1; cell growth or viability; ATP luminescence): > 46 µM
COc1ccc(Nc2ncnc3c2ncn3Cc2ccc(C(=O)Nc3ccccc3N)cc2)cc1  IC50 (NB-4; cell growth or viability; MTT; 72 h): 2.44 µM
CNC(=O)c1cc(Oc2ccc(NC(=O)Nc3ccc(Cl)c(C(F)(F)F)c3)cc2)ccn1  IC50 (SNU-449; cell growth or viability; imaging; 72 h): 6.37 µM
O=C(CSc1nc2ccccc2s1)N/N=C/c1ccc(OCC(=O)Nc2ccc(Br)cc2)cc1  IC50 (HEL 299; cell growth or viability; MTS; 72 h): > 100 µM
O=c1[nH]cc(F)c(=O)[nH]1  IC50 (HSF; cell growth or viability; MTT; 48 h): 76.9 µM
CS(=O)(=O)NCCCCN=C=S  IC50 (HDFa; cell growth or viability; MTT; 24 h): 42.9 µM
Cc1cc(NS(=O)(=O)c2ccc(NC(=O)/C(C#N)=C/c3cccnc3)cc2)no1  IC50 (HSF; cell growth or viability; MTT; 48 h): > 200 µM
O=C(CSc1nc2ccccc2s1)N/N=C/c1ccc(OCC(=O)Nc2ccc([N+](=O)[O-])cc2)cc1  IC50 (HEL 299; cell growth or viability; MTS; 72 h): > 100 µM
O=C(NS(=O)(=O)c1ccc(C(F)(F)F)cc1)c1cc2ccccc2n1Cc1ccc(Br)c2ccccc12  IC50 (mouse BMDM; IL-1β release; inhibitor; ELISA; LPS-stimulated): 7.28 µM
OCc1ccc(-c2nn(Cc3cccnc3)c3ccccc23)o1  IC50 (CC-LP-1; cell growth or viability; ATP luminescence): ~46 µM
O=C(NO)c1ccc(Cn2cnc3c(Nc4ccc(Br)cc4F)ncnc32)cc1  IC50 (NB-4; cell growth or viability; MTT; 72 h): 1.41 µM
OCc1ccc(-c2nn(Cc3cccnc3)c3cccnc23)o1  IC50 (CC-LP-1; cell growth or viability; ATP luminescence): > 46 µM
CCC(=CCc1c(O)cc2c(c1O)C(=O)C[C@H](c1ccccc1O)O2)CC  IC50 (HeLa; cell growth or viability; MTT; 48 h): 37.4 µM
Cc1cc(NS(=O)(=O)c2ccc(NC(=O)/C(C#N)=C/c3ccc(N4CCCC4)cc3)cc2)no1  IC50 (HSF; cell growth or viability; MTT; 48 h): > 200 µM
OCc1ccc(-c2nn(Cc3ccncc3)c3cccnc23)o1  IC50 (CC-LP-1; cell growth or viability; ATP luminescence): > 46 µM
C(=N\Nc1cc(N/N=C/c2ccc3ccccc3n2)nc(-c2ccccc2)n1)/c1ccc2ccccc2n1  IC50 (BGC-823; cell growth or viability; MTT; 48 h): 9.12 µM
COc1cccc2c1C(=O)c1c(O)c3c(c(O)c1C2=O)C[C@@](O)(C(=O)CO)C[C@@H]3O[C@H]1C[C@H](N)[C@H](O)[C@H](C)O1  IC50 (H69AR; cell growth or viability; MTT; 75 h): 22.5 µM
CNC(=O)c1cc(Oc2ccc(NC(=O)Nc3ccc(Cl)c(C(F)(F)F)c3)cc2)ccn1  IC50 (BGC-823; cell growth or viability; MTT; 48 h): 6.08 µM
O=C(NO)c1ccc(Cn2cnc3c(Nc4cccc([N+](=O)[O-])c4)ncnc32)cc1  IC50 (HEL; cell growth or viability; MTT; 72 h): 2.07 µM
CN(C)CCNC(=O)c1cccn2c(=O)c3cc4ccccc4cc3nc12  IC50 (SNU-449; cell growth or viability; imaging; 72 h): 36.3 µM
Cc1cc2c(C(N)=O)cccc2n1-c1nc2c(c(NCc3ccccc3)n1)CCCN2  IC50 (KMS-11; cell growth or viability; 72 h): 1.3 µM
OCc1ccc(-c2nn(Cc3ccccn3)c3cccnc23)o1  IC50 (CC-LP-1; cell growth or viability; ATP luminescence): > 46 µM
O=C(NO)c1ccc(Cn2cnc3c(Nc4ccc(F)c(Cl)c4)ncnc32)cc1  IC50 (HEL; cell growth or viability; MTT; 72 h): 3.54 µM
COC(=O)c1cc(C(C)=NNc2nc(-c3ccc4c(c3)OCCCO4)cs2)ccc1O  IC50 (HSF; cell growth or viability; MTT; 96 h): 231 µM
O=C(CSc1nc2ccccc2s1)N/N=C/c1ccc(OCC(=O)Nc2cccc(Br)c2)cc1  IC50 (HEL 299; cell growth or viability; MTS; 72 h): > 100 µM
COc1cc(Cn2nc(-c3ccc(CO)o3)c3ccccc32)ccn1  IC50 (CC-LP-1; cell growth or viability; ATP luminescence): > 46 µM
Cc1nc(Nc2ncc(C(=O)Nc3c(C)cccc3Cl)s2)cc(N2CC[C@H](O)C2)n1  IC50 (P3HR-1; cell growth or viability; ATP luminescence; 72 h): > 10 µM
Nc1ccccc1NC(=O)c1ccc(Cn2cnc3c(Nc4ccc(Br)cc4F)ncnc32)cc1  IC50 (NB-4; cell growth or viability; MTT; 72 h): 0.39 µM
OCc1ccc(-c2nn(Cc3ccccn3)c3ccccc23)o1  IC50 (CC-LP-1; cell growth or viability; ATP luminescence): > 46 µM
Nc1ccccc1NC(=O)c1ccc(Cn2cnc3c(Nc4ccc(Cl)cc4)ncnc32)cc1  IC50 (NB-4; cell growth or viability; MTT; 72 h): 0.73 µM
NCc1ccc(-c2nn(Cc3ccncc3)c3ccccc23)o1  IC50 (CC-LP-1; cell growth or viability; ATP luminescence): > 46 µM
COc1ccc(Nc2ncnc3c2ncn3Cc2ccc(C(=O)NO)cc2)cc1  IC50 (HEL; cell growth or viability; MTT; 72 h): 0.8 µM
C(=N\Nc1cc(N/N=C/c2cccc3cccnc23)ncn1)/c1cccc2cccnc12  IC50 (BGC-823; cell growth or viability; MTT; 48 h): 26.8 µM
COc1cccc2c1C(=O)c1c(O)c3c(c(O)c1C2=O)C[C@@](O)(C(=O)CO)C[C@@H]3O[C@H]1C[C@H](N)[C@H](O)[C@H](C)O1  IC50 (BGC-823; cell growth or viability; 96 h): 0.0818 µM
